Measured values pooled from the literature.
Protocols differ between the studies behind these lines.
Target: Ephrin type-A receptor 5 (EPHA5, Homo sapiens, UniProt P54756)

| Structure (SMILES) | test | setting | endpoint | value |
| --- | --- | --- | --- | --- |
| CCOCCn1cc(C(=O)Nc2ccc(-n3nc(-c4cccnc4)cc3C(F)(F)F)cn2)ccc1=O | cell-free assay, competition with immobilised ligand | 1 µM | remaining binding | 100% |
| CC(C)(C)c1nc(-c2cccc(NS(=O)(=O)c3c(F)cccc3F)c2F)c(-c2ccnc(N)n2)s1 | enzyme activity, inhibitor, radiometric | 1 µM | remaining activity | 116% |
| COc1cc(-c2cc(-c3ccc(N4CCNCC4)cc3)cnc2C)cc(OC)c1OC | enzyme activity, inhibitor | 1 µM | inhibition | 4% |
| CCN(CC)CCNC(=O)c1c(C)[nH]c(/C=C2\C(=O)Nc3ccc(F)cc32)c1C | enzyme activity, inhibitor | 0.3 µM | inhibition | 7% |
| Nc1ncnc2occ(-c3ccc(NC(=O)Nc4cc(C(F)(F)F)ccc4F)cc3)c12 | cell-free assay | 20 µM | remaining signal | 0.05% |
| C#Cc1cccc(Nc2ncnc3cc(OCCOC)c(OCCOC)cc23)c1 | cell-free assay | 0.5 µM | remaining signal | 99.1% |
| N#CC1(c2ccccn2)CCN(Cc2cc(C(=O)N3CCCC3)c(=O)n3ccccc23)CC1 | cell-free assay, competition with immobilised ligand | 1 µM | remaining binding | 100% |
| Cc1ccc(Nc2nccc(N(C)c3ccc4c(C)n(C)nc4c3)n2)cc1S(N)(=O)=O | enzyme activity, inhibitor | 0.3 µM | inhibition | 6% |
| O=c1nc(-c2ccccn2)sc2ccccc12 | cell-free assay, competition with immobilised ligand | 1 µM | remaining binding | 94% |
| Cc1sc(C(=O)NC2COC2)cc1-n1cc(NC(=O)Nc2c(F)cccc2Cl)cn1 | enzyme activity, inhibitor | 10 µM | remaining activity | 106% |
| CNC(=O)c1cc(Oc2ccc(NC(=O)Nc3ccc(Cl)c(C(F)(F)F)c3)cc2)ccn1 | enzyme activity, inhibitor | 10 µM | inhibition | 92% |
| O=C(Nc1ccc(Oc2ccc(F)cc2)cc1)N1CCc2ncccc2[C@H]1c1ccc(F)cc1 | cell-free assay, competition with immobilised ligand | 1 µM | remaining binding | 100% |
| CCCS(=O)(=O)Nc1ccc(F)c(C(=O)c2c[nH]c3ncc(-c4ccc(Cl)cc4)cc23)c1F | enzyme activity, inhibitor | 1 µM | inhibition | < 20% |
| Cc1ccc(C(=O)Nc2ccc(CN3CCN(C)CC3)c(C(F)(F)F)c2)cc1C#Cc1cnc2cccnn12 | cell-free assay | 23.5 nM | remaining signal | 31% |
| CCc1ccccc1C(=O)Nc1n[nH]c2c(C)c(F)c(C3C(C#N)=C(C)N(C)C(C)=C3C#N)cc12 | cell-free assay, competition with immobilised ligand | 1 µM | remaining binding | 87% |
| Cc1cc(NC(=O)c2cccc3cc(-c4cccc5[nH]nc(N)c45)ccc23)ccc1F | enzyme activity, inhibitor | 0.1 µM | activity vs control | 99% |
| Cc1cnc(NC2CCOCC2)nc1-n1cnc(C(=O)NC(CN)c2cc(F)cc(Cl)c2)c1 (stereo not shown) | enzyme activity, inhibitor, radiometric | 1 µM | remaining activity | 92% |
| C[C@@H]1CN(c2cc(-c3nn(C)c4ccc(OC5(C)CC5)cc34)ncn2)C[C@H](C)O1 | cell-free assay, competition with immobilised ligand | 1 µM | remaining binding | 100% |
| Cc1ccc(NC(=O)c2ccc(C)c(C(F)(F)F)c2)cc1C#Cc1nn(C2CCC(O)CC2)c2ncnc(N)c12 (stereo not shown) | cell-free assay | 10 µM | remaining signal | -1% |
| FC(F)(F)c1ccc2c(c1)nc(-c1cccnc1)n2C1CC1 | cell-free assay, competition with immobilised ligand | 1 µM | remaining binding | 96% |
| COc1cc2ncnc(Nc3ccc(Oc4ccccc4)cc3C)c2cc1OC | enzyme activity, inhibitor | 1 µM | inhibition | 5% |
| N#CCCc1ccc2c(c1)-c1[nH]c3ccc([N+](=O)[O-])cc3c1CC(=O)N2 | cell-free assay | 0.5 µM | remaining signal | 88.5% |
| CC(C)(O)[C@H]1CC[C@H](Nc2ccc3ncc(-c4cccc(C(F)(F)F)c4)n3n2)CC1 | enzyme activity, inhibitor | 1 µM | remaining activity | 101% |
| CC(=O)N1CCC(c2ccc(C(=O)NC3=NCCN3)cc2C(F)(F)F)CC1 | cell-free assay, competition with immobilised ligand | 1 µM | remaining binding | 100% |
| COc1cc2c(N3CCN(C(=O)Nc4ccc(OC(C)C)cc4)CC3)ncnc2cc1OCCCN1CCCCC1 | cell-free assay | 0.5 µM | remaining signal | 104% |
